Compound activity deposited in PubChem by several laboratories.
Rows were chosen to be rich in hits. Some 4.9% of all compounds tested hit in one or more screens of this group.
STAT3 inh: STAT3 signaling inhibition; inhibition, % at 5.5 µM; U3A cells, IL-6 STAT3-luciferase reporter, luminescence; host cell line lacks STAT1; hit rate 0.89% among 190,000; AID 862;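 active = inhibition above the mean inhibition across all screened compounds plus 3 SD, cut at about 44% in these data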;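 note: 0% = DMSO only wells and 100% = 100 µM nifuroxazide control wells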
STAT3 act: activators of IL-6 induced STAT3 signaling | U3A cells, IL-6 STAT3-luciferase reporter, luminescence; 100% = signal with IL-6 EC80 alone | activation (% of control), % at 5.6 µM | hit rate 0.91% among 190,000;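 active = activation above the screen-wide mean of compound activation plus 3 SD, cut at about 130% in these data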;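 note: 0% = background luminescence of wells with medium and substrate only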
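Material: human U3A cells carrying STAT3-luciferase construct. Measured by: reporter luminescence signal. Timing: compound 1 h, then IL-6 6 h at 37 °C.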
APP 5'UTR act: activates APP 5'UTR luciferase reporter. SH-SY5Y APP 5'UTR luciferase reporter, luminescence; zero percent = DMSO vehicle wells. activation, % at 2 µM. hit rate 1% among 190,000. AID 1276;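 active = activation above a set limit, based on mean plus 3 SD of controls, cut at about 140% in these data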
STAT1 blocker: inhibitors of IFN-gamma induced STAT1 signaling. NIH 3T3 STAT1-luciferase reporter, luminescence. inhibition, % at 5.5 µM. hit rate 0.35% among 200,000;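 active = inhibition above a set limit, the mean inhibition across all tested compounds plus 3 SD, cut at about 34% in these data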;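 note: 0% = IFN-gamma with DMSO and 100% = IFN-gamma with 300 µM nifuroxazide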
NF-kB expr up: compounds increasing NF-kB expression in human neuronal cells | NF-kB reporter expression; hits give high values | fold change at 12.5 µM | hit rate 1.6% among 190,000; in the data active = fold change above about 3.3
STAT1 activator: STAT1 signaling activation. NIH 3T3 STAT1-luciferase reporter, IFN-gamma, luminescence; 100% = IFN-gamma alone, no compound. activation (% of control), % at 5.5 µM. hit rate 2.6% among 200,000. AID 932;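 active = activation above the screen-wide mean activation plus 3 SD, cut at about 130% in these data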;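 note: raw ratio to IFN-gamma control signal so 100% means no change and 0% no light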
STAT1 act conf: confirmation of STAT1 signaling activators; hit rate 97% among 1,200; NIH 3T3 STAT1-luciferase reporter, IFN-gamma potentiation, luminescence; 100% = IFN-gamma EC80 alone, no compound; shares compounds with STAT1 activator; activation (% of control), % at 5.7 µM;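 active = activation above a set limit carried over from the earlier primary STAT1 screen, cut at about 140% in these data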;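 note: simple ratio to median IFN-gamma plus DMSO wells so 0% means no light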
NFkB act: NF-kappaB activation in STAT1 activator counter-screen; shares compounds with STAT1 activator; HEK293T NF-kB luciferase reporter, TNF-alpha stimulated, luminescence; 100% = TNF-alpha with vehicle only; activation (% of control), % at 5.7 µM; hit rate 43% among 1,200; AID 1306;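 active = activation above the mean of solvent-only control wells plus 3 SD, set per campaign, cut at about 130% in these data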;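 note: TNF-alpha given at a submaximal dose yielding about 80% of full reporter signal; values are well signal over median control so 100% means no change and 0% no light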
STAT3 act STAT1c: activates human STAT3, counter-screen to STAT1 activators | U3A cells STAT3-luciferase reporter, IL-6, luminescence; cells lack STAT1; 100 = IL-6 alone, no compound effect | AID 1316 | shares compounds with STAT1 activator | hit rate 46% among 1,200 | activation (% of control), % at 5.7 µM;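 active = activation above the solvent-only control well mean plus 3 SD, set per plate batch, cut at about 110% in these data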;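 note: 0% = no luminescence and 100% = median IL-6 plus DMSO wells; higher means more STAT3 reporter activation so hits are non-selective activators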
* hit, by the source's call; / = no result given.

SMILES	STAT3 inh	STAT3 act	APP 5'UTR act	STAT1 blocker	NF-kB expr up	STAT1 activator	STAT1 act conf	NFkB act	STAT3 act STAT1c
O=C(Cc1nc(=O)c2ccccc2s1)Nc1ccccc1	4	103	189*	-63	5.8*	157*	274*	145*	122*
COC(=O)c1sc(NC(=S)NC(=O)c2ccccc2C)nc1C	7	98	7	-19	1.2	116	/	/	/
O=C(Cc1ccc(Cl)cc1)Nc1ccc(SC(F)F)cc1	3	100	5	-13	0.82	111	/	/	/
Cc1ccccc1CSc1ncc(C#N)c(N)n1	10	92	3	-73	2.2	166*	169*	128	110
c1ccc(COc2ccc(CN3CCN(c4ccccn4)CC3)cc2)cc1	7	101	38	-18	2.7	117	/	/	/
CC(C)Cn1c(N)c(C(=O)COC(=O)c2ccc(Cl)cc2)c(=O)n(C)c1=O	31	75	-13	16	0.75	85	/	/	/
CCOCCCNC(=O)C(NC(=O)c1ccccc1O)c1ccc(Cl)cc1 (centres undefined)	13	98	0	-9	1.1	108	/	/	/
C=CCn1c(C)cc(C(=O)COC(=O)c2ccc(N)c([N+](=O)[O-])c2)c1C	-10	106	211*	-64	4.4*	164*	243*	132	112*
Cc1ccc(C(=O)Nc2ccc(SC(F)F)cc2)s1	0	102	112	-80	1.2	173*	205*	141*	98
CCOc1ccc(-c2nnc(-c3ccncc3)o2)cc1OCC	-5	111	14	-8	0.84	107	/	/	/
O=C(/C=C/c1ccccc1)Nc1ccc(Cl)cn1	9	100	80	-60	3.2	156*	208*	121	95
Cc1occc1C(=O)NNC(=O)c1ccccc1F	18	91	22	-13	2	113	/	/	/
O=C(/C=C/c1cccc(F)c1)N1CCc2ccccc21	18	85	200*	-113	0.98	199*	238*	117	99
CC(C)c1nnc(NC(=O)c2c(O)c3cccc4c3n(c2=O)CCC4)s1	12	95	19	1	0.68	99	/	/	/
COc1ccccc1/C=C/C(=O)Nc1ccc2c(c1)OCCO2	4	96	134	-89	8.4*	179*	238*	124	105
O=C(O)CCCNC(=O)/C(=C\c1ccc(Cl)cc1)NC(=O)c1ccc(Br)cc1	17	90	6	-6	0.81	102	/	/	/
CCOC(=O)/C(C#N)=C\C=C1C=CN(C)C=C1	-2	105	74	-59	3.1	154*	162*	123	115*
Fc1ccccc1OCCSc1nnnn1-c1ccccc1	14	91	162*	-53	6.7*	161*	219*	124	115*
O=C(Nc1ccc(Cl)cc1)OCc1cn(-c2ccc(Cl)cc2)nn1	6	100	/	-10	1.4	109	/	/	/
Clc1ccc(-c2cn3cc(Br)ccc3n2)cc1Cl	14	91	201*	-72	7.2*	165*	222*	100	122*
CCN(CC)C(=S)Nc1c(C)n(C)n(-c2ccccc2)c1=O	13	93	7	5	/	94	/	/	/
CCCc1nc2c(sc3nc4c(cc32)COC(C)(C)C4)c(=O)n1CCN(CC)CC	11	96	6	6	1.3	93	/	/	/
CCOc1ccccc1CNC(CC)CO (centres undefined)	12	98	17	6	1.7	95	/	/	/
Cc1nnc2c(NC3CCCC3)nc3ccccc3n12	28	82	15	17	0.99	84	/	/	/
Cc1cccnc1NC(=O)c1cc2ccccc2oc1=O	4	97	176*	-59	4.2*	156*	191*	117	117*
